From ChEMBL document CHEMBL3244177, “Synthesis and prostaglandin-like activity of 2-(trans-3-hydroxy-1-octenyl)-3-indoleheptanoic acid” (J Med Chem, 1978)
Activity calls are given as the source filed them. No cut-off for these calls is given here.

Tests used:
Assay type in all cases: tissue-based
Rattus norvegicus [1] = organism: Rattus norvegicus; assay: Effect on Prostaglandin receptor-induced contraction in rat stomach fundus strip assessed as intrinsic activity at 0.4 ug by kymography relative to PGE1
In short: (§1)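 Rat fundus strips in Krebs, dosed once tone was constant. Final bath concentrations were 2.70–13.5 × 10^-7 mol/L for the compound and 0.70–14.0 × 10^-9 mol/L for PGE1 standards, from ethanol stocks. Auxotonic kymograph recording, 10-min cycle, 90 s contact. PGE1-like activity was bracketed between two PGE1 standard doses, mean of five observations per concentration.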

Rattus norvegicus [2] = organism: Rattus norvegicus; assay: Effect on Prostaglandin receptor-induced contraction in rat stomach fundus strip assessed as intrinsic activity at 1.6 ug by kymography relative to PGE1; in short: as §1
[3] = Competitive inhibition of Prostaglandin receptor in rat stomach fundus strip assessed as inhibition of PGE1-induced contraction by kymography
In short: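 Rat stomach fundus strip contractions to PGE1 11.3 × 10^-9 mol/L compared with and without analogue at 2.15–21.5 × 10^-6 mol/L. Stock in ethanol, diluted in Krebs. Kymograph with auxotonic lever, load 1 g baseline and 3 g maximal, 10-min dose cycle, 90 s contact. Approximate IC50 taken from the inhibition concentration-response curve in four preparations.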

Rattus norvegicus [4] = organism: Rattus norvegicus; assay: Induction of Prostaglandin receptor-induced adenylate cyclase activation in rat liver homogenate assessed as increase in cAMP level at equimolar dose of 2.8 x 10^-5 mol/L PGE1 after 10 mins relative to control
In short: (§2)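 Rat liver homogenate adenylate cyclase, 10 min at 37 °C in Tris-HCl 0.1 mol/L pH 8.0 with ATP 4 × 10^-3, MgSO4 15 × 10^-3, GTP 5 × 10^-4, EGTA 1 × 10^-4 and theophylline 5 × 10^-3 mol/L. Stopped by 2 min boiling, then frozen, thawed and centrifuged. cAMP in the supernatant measured by the Brown method, saline blanks, four replicates.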

Cavia porcellus [5] = organism: Cavia porcellus; assay: Effect on Prostaglandin receptor-induced contraction in guinea pig ileum assessed as intrinsic activity at 1.6 ug by kymography relative to PGE1
In short: (§3)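 Guinea-pig terminal ileum in a 3-mL oxygenated Tyrode bath at 30 °C with cyproheptadine 3 × 10^-9 mol/L. Dosed at 5-min intervals, 30 s contact, isotonic lever on a smoked drum. Final concentrations were 3.6–17.9 × 10^-7 mol/L for the compound and 0.94–18.8 × 10^-9 mol/L for PGE1 standards. Activity bracketed between two PGE1 doses, mean of five observations.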

Rattus norvegicus [6] = organism: Rattus norvegicus; assay: Inhibition of Prostaglandin receptor-induced adenylate cyclase activation in rat liver homogenate assessed as cAMP level at 6.7 to 13.4 x 10^-3 M after 10 mins relative to control
Rattus norvegicus [7] = organism: Rattus norvegicus; assay: Induction of Prostaglandin receptor-induced adenylate cyclase activation in rat liver homogenate assessed as increase in cAMP level at 6.7 to 13.4 x 10^-3 M after 10 mins relative to control; in short: as §2
Cavia porcellus [8] = organism: Cavia porcellus; assay: Effect on Prostaglandin receptor-induced contraction in guinea pig ileum assessed as intrinsic activity at 0.4 ug by kymography relative to PGE1; in short: as §3
Cavia porcellus [9] = organism: Cavia porcellus; assay: Effect on Prostaglandin receptor-induced contraction in guinea pig ileum assessed as intrinsic activity at 0.8 ug by kymography relative to PGE1; in short: as §3
Rattus norvegicus [10] = organism: Rattus norvegicus; assay: Effect on Prostaglandin receptor-induced contraction in rat stomach fundus strip assessed as intrinsic activity at 2.0 ug by kymography relative to PGE1; in short: as §1
Rattus norvegicus [11] = organism: Rattus norvegicus; assay: Effect on Prostaglandin receptor-induced contraction in rat stomach fundus strip assessed as intrinsic activity at 0.8 ug by kymography relative to PGE1; in short: as §1
Cavia porcellus [12] = organism: Cavia porcellus; assay: Effect on Prostaglandin receptor-induced contraction in guinea pig ileum assessed as intrinsic activity at 2.0 ug by kymography relative to PGE1; in short: as §3

SMILES: CCCCCC(O)/C=C/c1[nH]c2ccccc2c1CCCCCCC(=O)O (configuration not stated)
- Intrinsic activity (Rattus norvegicus [1]): 0.00075
- Intrinsic activity (Rattus norvegicus [2]): 0.00056
- IC50 [3]: 11.8 µM
- Activity (Rattus norvegicus [4]): inactive
- Intrinsic activity (Cavia porcellus [5]): 0.0014
- inhibition (Rattus norvegicus [6]): 40%
- Activity (Rattus norvegicus [7]): Active
- Intrinsic activity (Cavia porcellus [8]): 0.004
- Intrinsic activity (Cavia porcellus [9]): 0.0029
- Intrinsic activity (Rattus norvegicus [10]): 0.00055
- Intrinsic activity (Rattus norvegicus [11]): 0.00075
- Intrinsic activity (Cavia porcellus [12]): 0.0057
